Measurements reported in the array DNA melting data of Ke et al. (doi:10.1101/2024.01.08.574731).

How the values were obtained:
[1] = melting temperature; fluorescence melt of hairpins on a sequencing array, two-state fit, raised by 9.35 °C to match UV melts; settings: sodium 0.088 M
How it was run: (§1)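 Melting temperature and folding enthalpy were derived from bootstrapped two-state fits. The fitted temperatures were raised by 9.35 °C to agree with UV melts, and four replicates were combined by inverse variance. The underlying data were Cy3 fluorescence images of library hairpins, with annealed Cy3 and quencher oligos, on a sequenced MiSeq flow cell in 50 mM Na-HEPES pH 8.0, 25 mM NaCl, taken in 2.5 °C steps up to 60 °C, normalised to pre-quench Cy3 and to control constructs.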

[2] = folding enthalpy; higher = less favourable; fluorescence melt of hairpins on a sequencing array, two-state fit; settings: sodium 0.088 M
How it was run: as §1

Sequence | Tm [1] [°C] | folding enthalpy [2] [kcal/mol]
GGAAGCGAAAGCTTTCC ((((((....))).))) | 50.1 | -30.2
GGAAGCGAAAGCTTTTCC ((((((....)))..))) | 33.4 | -12.2
GGAAGCGGAAACGCTTTC (.(((((....))))).) | 53.7 | -21.2
GGAAGCGGAAACGTTTCC ((((.((....)).)))) | 49.8 | -39.7
GGAAGGGAAACCTTCC ((((((....)))))) | 55.2 | -38
GGAAGTCGAAAGACCTCC (((.(((....))).))) | 43.3 | -27.1
GGAAGTCGAAAGACTCC (((.(((....)))))) | 53 | -17.9
GGAAGTGGAAACACTCCC ((.((((....)))).)) | 42.7 | -23
GGAAGTGGAAACGTTTCC ((((..(....)..)))) | 37.6 | -13.3
GGAATACGAAAGTAGTCC (((.(((....))).))) | 51.8 | -33.9
GGAATAGGAAACCATTCC (((((.(....).))))) | 34.3 | -25.7
GGAATCCCGAAAGGGTCC (((..(((....)))))) | 33 | -13.2
GGAATCCGAAAGGACTCC (((.(((....))).))) | 46.3 | -26.2
GGAATCCGAAAGGATCC (((.(((....)))))) | 50 | -19.6
GGAATCGAAAGATGATCC ((((((....)))..))) | 29 | -17.8
GGAATCGAAAGATTCC ((((((....)))))) | 64.3 | -32.3
GGAATGCCGAAAGGCTCC (((..(((....)))))) | 34.5 | -10.2
GGAATGCGAAAGCAATCC (((.(((....))).))) | 50.9 | -25.6
GGAATGCGAAAGCAGTCC (((.(((....))).))) | 61.2 | -36.6
GGAATGGGAAACTGTTCC ((((..(....)..)))) | 35 | -25.8
GGAATTCGAAAGAATCC (((.(((....)))))) | 39 | -20.9
GGAATTGAAAAATTCC ((((((....)))))) | 48 | -28.9
GGAATTGGAAACAATTCC (((((((....))))))) | 56.3 | -45.1

Sequence | Tm [1] [°C] | folding enthalpy [2] [kcal/mol]
GGACAACGAAAGTTTTCC (((.(((....))).))) | 41.2 | -29.2
GGACAAGGAAACTTGTCC (((((((....))))))) | 61 | -45
GGACACGAAAGTGCATCC ((((((....)))..))) | 32.7 | -11.8
GGACACGAAAGTGCCTCC ((((((....)))..))) | 42.1 | -16.7
GGACACGAAAGTGGATCC ((((((....)))..))) | 40.3 | -15.6
GGACACGGAAACGCGTCC ((((.((....)).)))) | 54.6 | -46.4
GGACACGGAAACGTATCC (((.(((....))).))) | 40.9 | -27.4
GGACACGGAAACGTGTTC (.(((((....))))).) | 54.9 | -24.8
GGACAGGCGAAAGCCTCC (((..(((....)))))) | 31.1 | -9.93
GGACAGGGAAACTTGTCC (((((.(....).))))) | 49 | -37.1
GGACCAGGAAACTGACCC ((..(((....)))..)) | 23.5 | -10.6
GGACCCGAAAGGGATCC ((((((....))).))) | 54.2 | -20.8
GGACCCGAAAGGGGATCC ((((((....)))..))) | 51.4 | -14.8
GGACCCGAAAGGGTATCC ((((((....)))..))) | 38.9 | -11
GGACCCGGAAACAGGTCC (((((.(....).))))) | 49.4 | -39.7
GGACCCGGAAACGGATCC (((.(((....))).))) | 49.8 | -38.5
GGACCCTCGAAAGAGTCC (((..(((....)))))) | 35.9 | -16.3
GGACCGGGAAACCGACCC ((..(((....)))..)) | 31.1 | -18
GGACCGTCGAAAGACTCC (((..(((....)))))) | 30.7 | -12.9
GGACCTCCGAAAGGATCC (((..(((....)))))) | 28.7 | -13.3
GGACCTGGAAACAGATCC (((.(((....))).))) | 40.2 | -28.7
GGACCTGGAAACGGGTCC (((((.(....).))))) | 58.3 | -45
GGACGACCGAAAGGTTCC (((..(((....)))))) | 31.3 | -13.8
